Glyco luc inh – blocks N-linked glycosylation in D54 reporter cells | reporter increase, % at 12.5 µM | 360,000 compounds, 0.23% hits | D54 ERlucT glycosylation luciferase reporter, 24 h; percent of 100 nM tunicamycin response | AID 588692;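 active means mean luciferase reporter signal, scaled so untreated is 0 and the glycosylation-blocking control 100, at or above a set limit in every replicate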;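 further: luciferase carries N-glycosylation sites so blocking glycosylation raises the light; 0% = median of neutral control wells and 100% = median of 100 nM tunicamycin wells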
PfHsp90 yeast 2 – reduces growth (ATP signal) of yeast expressing P. falciparum Hsp90; S. cerevisiae expressing PfHsp90, BacTiter-Glo ATP, 48 h; yeast lacking PDR1 and PDR3 efflux regulators; inhibition, % at 9.4 µM; 310,000 compounds, 0.32% hits;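 active means every replicate shows inhibition above about 80%, whatever the replicate mean, limit read from the data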;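 further: 0% = DMSO neutral controls and 100% = 20 µM radicicol positive controls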
Rtt109 Vps75 – blocks Candida albicans Rtt109/Vps75 acetyltransferase activity; Q5AAJ8; purified Rtt109/Vps75, ThioGlo CoA-SH fluorescence, 4 h; inhibition, % at 34.9 µM; 330,000 compounds, 0.16% hits;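 active means inhibition of at least 50% in every replicate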
Target sequence (Q5AAJ8 whole entry, looked up): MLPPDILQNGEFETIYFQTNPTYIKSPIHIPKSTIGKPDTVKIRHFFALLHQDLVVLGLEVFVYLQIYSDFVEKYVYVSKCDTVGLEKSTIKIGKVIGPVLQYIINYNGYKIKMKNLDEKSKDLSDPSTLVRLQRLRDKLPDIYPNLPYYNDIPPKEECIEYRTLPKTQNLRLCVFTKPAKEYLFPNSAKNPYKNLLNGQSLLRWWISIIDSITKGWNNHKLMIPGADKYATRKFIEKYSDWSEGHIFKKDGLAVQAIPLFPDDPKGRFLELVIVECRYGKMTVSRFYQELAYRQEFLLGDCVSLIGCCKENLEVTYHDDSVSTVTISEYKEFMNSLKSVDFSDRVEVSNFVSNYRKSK
Env fusion inh – inhibitors of HIV Env-mediated cell fusion | HeLa-JRFL Env/CEM21 cell fusion, luciferase | inhibition, % at 12.3 µM | 360,000 compounds, 1.1% hits | AID 651610;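 active means mean replicate inhibition score of at least 50 and every replicate individually at or above 50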;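 further: 0% = plate neutral controls and 100% = maraviroc near 300 nM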
Arr AP2 block – inhibitors of human beta-arrestin and AP2 interaction; FITC-arrestin peptide / GST-AP2 beads, flow cytometry; AP2 beta2 appendage carries R879A mutation; inhibition, % at 10 µM; 340,000 compounds, 0.31% hits; AID 504490;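 active means inhibition above a set limit, near 3 SD of compounds lacking own fluorescence, cut at about 54% in these data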;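 further: plate controls were DMSO wells for no effect and 5 µM unlabelled arrestin peptide for full effect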
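Material – AP2 appendage R879A on GSH beads · Buffer or medium – PBS with 0.05% Tween 20 and 0.1% BSA · Probe or stimulus – fluorescein-tagged arrestin peptide at 50 nM final · Incubation – compound with beads 12 min RT, then probe 1 h RT · Detection – high-throughput flow cytometry of beads, ex 488, em 535 nm · Evaluation – percent response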
PAX8 reporter – PAX8 transcriptional activity inhibition. RMG-I TPO-luciferase reporter, SteadyGlo, 24 h. inhibition, % at 12.6 µM. 360,000 compounds, 1.2% hits. AID 652154;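 active means mean replicate inhibition at least 60% with every replicate also reaching 60%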;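 further: luciferase light reporting Pax8 driven TPO promoter activity; plate controls were median of neutral control wells for no effect and mitoxantrone controls for full effect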
Numbers without * were called inactive; [ ] = another dose, or the depositor's remark. This is a sample that favours compounds with a hit; in the whole collection about 2.3% have one here.

What do the screens show for `Cc1cccc(OCCCC(=O)Nc2ccc(Cl)c(S(=O)(=O)N3CCOCC3)c2)c1`?
Glyco luc inh: -1.3; PfHsp90 yeast 2: -8.9; Rtt109 Vps75: 0.5; Env fusion inh: 61.9*; Arr AP2 block: -3.6; PAX8 reporter: 20.0

What do the screens show for `C=C1C(=O)OC2CC1C(OC(C)=O)CC(C)=CCCC(C)=CCCC2(C)O` (centres undefined)?
Glyco luc inh: -23.8

What do the screens show for `CCCC(=O)Nc1ccc2c(c1)OC[C@@H](C)N(CCC)C[C@@H](C)[C@@H](OC)CN(C)C2=O`?
Env fusion inh: -4.7[16.7 µM]; PAX8 reporter: -6.0

How did C[C@H]1CN([C@@H](C)CO)C(=O)c2cccc(NC(=O)C3CCOCC3)c2O[C@H]1CN(C)C(=O)Nc1ccccc1 do in these assays?
PAX8 reporter: 1.0

How did C[C@H](CO)N1C[C@H](C)[C@@H](CN(C)CC2CC2)OCCCC[C@H](C)Oc2ccc(NC(=O)c3ccncc3)cc2C1=O do in these assays?
Env fusion inh: -10.6[16.7 µM]; PAX8 reporter: -3.7

What do the screens show for `O=C(C[C@@H]1CC[C@@H](NC(=O)c2ccncc2)[C@H](CO)O1)NCC1CC1`?
Env fusion inh: 1.1[16.7 µM]

Results for CNC[C@@H]1Oc2c(N)cccc2C(=O)N([C@@H](C)CO)C[C@@H]1C ?
Env fusion inh: 62.0*[16.7 µM]; PAX8 reporter: -12.6

What do the screens show for `COc1ccccc1C(=O)NCCC(=O)NC1CCCC(C)C1C` (centres undefined)?
Glyco luc inh: 1.7; Rtt109 Vps75: -0.8; Env fusion inh: 58.4*; Arr AP2 block: -0.8; PAX8 reporter: 12.1

Results for COC(=O)C(CC(C)C)N(Cc1cc(OC)cc(OC)c1)S(=O)(=O)c1ccccc1Br (centres undefined) ?
Glyco luc inh: -8.3; PfHsp90 yeast 2: 21.3; Rtt109 Vps75: -10.3; Env fusion inh: 58.5*; Arr AP2 block: -2.1; PAX8 reporter: 3.3

Results for O=C(c1ccc(F)cc1)C1CCN(CCCn2c(=O)[nH]c3ccccc32)CC1 ?
Env fusion inh: -4.4; PAX8 reporter: 10.1

Results for COC(=O)[C@]1(C)N[C@H](CN(C)C(=O)Nc2ccc(OC)cc2)[C@@H]2C(=O)N(Cc3ccccc3)C(=O)[C@@H]21 ?
Glyco luc inh: 1.4; PfHsp90 yeast 2: 7.9; Rtt109 Vps75: 1.9; Env fusion inh: inconclusive; Arr AP2 block: -5.9; PAX8 reporter: -10.5

Results for C[N+](C)(C)CCC(=O)N1C/C(=C/c2ccccc2)C(=O)/C(=C\c2ccccc2)C1 ?
Glyco luc inh: -9.8; PfHsp90 yeast 2: -25.8; Rtt109 Vps75: -4.1; Env fusion inh: -12.5; Arr AP2 block: 10.5; PAX8 reporter: -30.2

What do the screens show for `CCN(CC)c1ccc2nc3ccc(N)cc3[n+](-c3ccccc3)c2c1`?
Glyco luc inh: 0.7; PfHsp90 yeast 2: 59.4; Rtt109 Vps75: -4.3; Env fusion inh: 71.6*; Arr AP2 block: 4.7

Results for Cc1ccc(S(=O)(=O)N(C)C[C@H]2Oc3ccc(NC(=O)Nc4cccc5ccccc45)cc3CC(=O)N([C@@H](C)CO)C[C@@H]2C)cc1 ?
Env fusion inh: 28.4[16.7 µM]

How did O=C1[C@H]2[C@@H](c3ccc(F)cc3)N3C(=O)N(c4cccc(Br)c4)C(=O)[C@@]3(Cc3ccc(Cl)cc3)[C@H]2C(=O)N1C1CCCCC1 do in these assays?
Glyco luc inh: 1.7; PfHsp90 yeast 2: -5.8; Rtt109 Vps75: 5.7; Env fusion inh: 58.7*; Arr AP2 block: 4.8; PAX8 reporter: 24.5

How did O=C(OCn1ncc(Cl)c(Cl)c1=O)c1ccc(C(F)(F)F)cc1 do in these assays?
Glyco luc inh: 30.8*; PfHsp90 yeast 2: 51.9; Rtt109 Vps75: 0.7; Env fusion inh: inactive; Arr AP2 block: 0.0

How did NC(=O)CC(NC(=O)Cc1cccc2ccccc12)c1ccc(NC2CC3CCC2C3)c([N+](=O)[O-])c1 (centres undefined) do in these assays?
Glyco luc inh: -3.3; PfHsp90 yeast 2: 3.8; Rtt109 Vps75: 11.0; Env fusion inh: 28.7; Arr AP2 block: 8.4; PAX8 reporter: -7.1

What do the screens show for `CCN(CC)S(=O)(=O)c1cc(NC(=O)Cn2ncc(Cl)c(Cl)c2=O)ccc1C`?
Glyco luc inh: 23.0; PfHsp90 yeast 2: 7.4; Rtt109 Vps75: 30.8; Env fusion inh: -76.1; Arr AP2 block: 37.5; PAX8 reporter: 93.0*
